SMILES strings stand for the structures.

The data set in a line: Toxicity liver stage against HepG2, at 10uM. Type of data set: cell-based. The arrangement: test concentration 10 uM, cell line HepG2-A16-CD81EGFP. The conditions noted are these: human, HepG2-A16-CD81EGFP cells; read-out: INHIBITION
The procedure, abridged: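 Uninfected HepG2-A16-CD81EGFP cells, 3 × 10^3 per well, 1536-well, plated on prespotted compound at 10 μM final, parasite-free screening media added to match infected plates; puromycin 10 μM positive, DMSO 0.5% negative; run in parallel with 48 h PbLuc assay at 37 °C, 5% CO2; viability by CellTiter-Glo luminescence, normalized to controls.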
Take `CCNC(=O)N1C[C@@H]2OCC(=O)N(CC3CCCCC3)[C@@H]2C1`: the cytotoxicity at 10 µM is -4.04%. To `CCn1nccc1C(=O)Nc1nc(C)c(C(C)=O)s1` belongs 1.28%. Under `O=C(Cc1cccs1)N1CC(c2nc(-c3cnccn3)no2)C1` stands -0.921%. As for `O=C(Cc1ccccc1Cl)Nc1cc(N2CCCC2)ncn1`, the cytotoxicity at 10 µM is -2.46%. Under `CC(=O)N1CCN(c2cc(-n3cccc3)ncn2)CC1` stands -2%; under `O=C1CCC2(CCCN(C(=O)c3cccs3)C2)N1` (stereo not drawn), 6.88%.

Consider `CN(C)CCN1C(=O)CCC12CCN(C(=O)CC1CC1)CC2`, for which the cytotoxicity at 10 µM came to 3.35%.

Turning to `CC(C)NC(=O)N1CCCn2cnc(CN3CCCC3=O)c2C1`, the cytotoxicity at 10 µM was determined as 17.4%. To `O=C(CCc1ccccc1)NCC1CCN(Cc2ccsc2)CC1` belongs 5.27%; to `COc1ccc(F)cc1S(=O)(=O)NCC(c1cccn1C)N(C)C` (stereo not drawn), -20.7%. To `O=S(=O)(Nc1cnn(C2CCOCC2)c1)c1ccc2c(c1)CCO2` belongs 5.42%; to `CCCc1noc(C2CCCCN2C(=O)C2CCCC2)n1` (stereo not drawn), -35.8%. Under `O=C(c1cc(-c2ccco2)cs1)N1CCCC1` stands 11%; under `Cn1cccc1C(=O)N1CCCCC1c1ccn2ccnc2n1` (stereo not drawn), -28.2%. Regarding `COCc1nc(C2CCN(Cc3nccn3C)CC2)no1`, the cytotoxicity at 10 µM was -14.2%. Under `CCn1cc(CN2C[C@@H]3CCCN3C[C@H]2CCSC)c(C)n1` stands -15.3%; under `COc1ccc(CN2CCc3c(nc(-c4ccccn4)[nH]c3=O)C2)cc1`, -15.9%.

`COc1ccccc1CC(=O)N1CC[C@H](O)[C@]2(CCCO2)C1`: the cytotoxicity at 10 µM was -6.75%. For the compound `Cc1cnn(CCNCc2nccn2Cc2ccccc2)c1`, the cytotoxicity at 10 µM stood at 5.91%. Under `Cc1cc(C)nc(NC2CCc3nc(C)nn3C2)n1` (stereo not drawn) stands 14.3%; under `CN(C)C(=O)CCNC(=O)Nc1sc2ccccc2c1Cl`, 6.14%; under `O=C(c1cc(C2CCCC2)no1)N1CC(O)C1`, -1.57%. To `Cc1nn(C)c(C)c1C1CCCN1c1ncnc2c1CCC2` (stereo not drawn) belongs 13.1%.

Regarding `O=C1CCN(C(=O)NCCCc2ccc(Cl)cc2Cl)CCN1`, the cytotoxicity at 10 µM is -2.37%. Under `CCCc1nc(C)c(C(=O)NCc2ccc(C)n2C)s1` stands 16.5%; under `CC(C)C(C(=O)NC1CCOCC1)n1cnc2cc(F)c(F)cc21` (stereo not drawn), -2.75%; under `COCCn1cc(C(=O)N2CCCC2c2ccncc2)c2ccccc21` (stereo not drawn), 10.7%. Under `CC(C)(CNC(=O)Nc1nccs1)N1CCOCC1` stands -9.47%; under `CS(=O)(=O)NC1CCN(c2cccc(F)c2C#N)CC1`, -3.6%; under `OCC(O)CSCc1nnc(-c2cccc(F)c2)o1` (stereo not drawn), 15.4%. To `COc1cccc(CNc2nc(C)cc(C)n2)c1OC` belongs -6.44%; to `N#CC(NC(=O)CS(=O)(=O)C1CCCC1)c1ccc(F)cc1F` (stereo not drawn), 3.56%.

For the compound `COCCN(Cc1ccccc1)Cc1csc(-c2ncccn2)n1`, the cytotoxicity at 10 µM was 3.78%.

For `Cn1nccc1CNC(=O)NC1CCN(c2ncccc2Cl)C1` (stereo not drawn), the cytotoxicity at 10 µM was determined as 4.37%. To `Cc1nc2n(n1)CCN(S(=O)(=O)c1ccc(OC(F)(F)F)cc1)C2` belongs -5.86%; to `Cc1c(F)cccc1S(=O)(=O)NCC(C)(C)CC(C)O` (stereo not drawn), -8.29%; to `Cc1cc(C(C)NC(=O)c2cnc3onc(C)c3c2)c(C)o1` (stereo not drawn), 6.15%.

Regarding `CCn1c(C2CCCN2Cc2noc(C(C)(C)C)n2)nc2ccccc21` (stereo not drawn), the cytotoxicity at 10 µM is 3.18%.

`Cc1nnc(-c2cccc(C#N)c2)n1C1CCN(C(C)C)C1=O` (stereo not drawn): the cytotoxicity at 10 µM was -2.4%. To `COCCCNC(=O)CN(C)C(=O)CN(C)c1ccc(C#N)cn1` belongs -6.08%.

`O=C(CCNS(=O)(=O)c1ccc2c(c1)CCCC2)NCc1ccoc1`: the cytotoxicity at 10 µM stood at 5.86%. Under `CCc1ccccc1C(=O)N1CCN(S(C)(=O)=O)[C@@H](C)C1` stands -8.72%. With `Cc1n[nH]c(C2CN(C(=O)c3ccco3)CCO2)n1` (stereo not drawn), the cytotoxicity at 10 µM was -14.5%. To `CCS(=O)(=O)N1C[C@H]2CN(CC3CC3)C(=O)[C@H]2C1` belongs 0.797%; to `O=C(CCc1nc(-c2ccccc2)no1)N[C@H]1COC[C@@H]1N1CCCC1`, -1.83%. To `COCc1cc(N2CCOCC2)n2nccc2n1` belongs -1.98%; to `CN1CCN2CCN(Cc3cnc(NCc4ccccc4)nc3)CC2C1` (stereo not drawn), -16.8%; to `Cc1c(C(C)N)cnn1-c1ccccn1` (stereo not drawn), -3.86%. As to `Cc1cc(C(=O)NC(C)c2nnn[nH]2)c2ccc(C)c(C)c2n1` (stereo not drawn), the cytotoxicity at 10 µM is -10.7%. For `OCCNc1cc(N2CCN(Cc3ccccc3)C(CCO)C2)ncn1` (stereo not drawn), the cytotoxicity at 10 µM worked out at 6.45%.

On to `CCn1c(C)nnc1SCCNC(=O)c1sc(C(C)C)nc1C`, for which the cytotoxicity at 10 µM was -1.27%. On to `O=C(NCc1cccnc1N1CCc2ccccc2C1)c1cnc[nH]1`, for which the cytotoxicity at 10 µM was 5.97%.

With `O=S(=O)(Cc1ccccc1F)NCCN1CCOCC1`, the cytotoxicity at 10 µM turned out to be 24.8%. Under `COC(=O)C1CCN(C(=O)c2ccc(C)c(NS(C)(=O)=O)c2)CC1` stands 3.98%.

Turning to `Cc1nc(C)n(C2CCCN(C(=O)CCCc3ccccn3)C2)n1` (stereo not drawn), the cytotoxicity at 10 µM was -0.586%.

Consider `CN(Cc1ccncc1)C(=O)[C@H]1CSCN1C(=O)OC(C)(C)C`, for which the cytotoxicity at 10 µM was -9.65%. Under `CC(=O)N1CCC(C(=O)NCc2cc[nH]n2)(c2ccccc2)CC1` stands -0.037%. To `CC(=O)N(Cc1noc(C2CC2)n1)C1CCN(CC(=O)NC2CC2)C1` (stereo not drawn) belongs -3.67%; to `CSCc1ccc(CNC2CCCN(c3ccc(C)nn3)C2)o1` (stereo not drawn), -13.2%; to `COc1ccc(C(=O)N2CCC(Nc3cccnn3)CC2)cn1`, 4.07%. Under `Cc1cc(CN(C)C(=O)NC2CCN(S(C)(=O)=O)CC2)no1` stands 3.25%. On to `CC(O)CN1CCN(C(=O)c2ccn(-c3cccc(Cl)c3)n2)CC1` (stereo not drawn), for which the cytotoxicity at 10 µM was -6.8%.

For `CC(NC(=O)N1CCN(CCc2ccccc2)CC1)c1nncn1C` (stereo not drawn), the cytotoxicity at 10 µM was determined as 0.0722%.

As for `COc1ccccc1C(=O)N(C)Cc1ncc(C)c(OC)c1C`, the cytotoxicity at 10 µM stood at 5.37%.

Take `Nc1cccnc1N1CCCCCC1`: the cytotoxicity at 10 µM was found to be 4.45%. Under `COc1ccc(CN2CCC(c3cc(O)nc(C)n3)C2)c(OC)c1` (stereo not drawn) stands -5.77%; under `Cc1ccc(-c2cnc3n2CCN(C)C32CCN(CC3CC3)CC2)cc1`, 11%; under `CC(C)N1CCC2(CCCN(c3nccc(C(F)(F)F)n3)C2)CC1`, 10.9%. To `CC(C)n1nc(Cn2cccn2)c2c1CN(C1CCOC1)C2` (stereo not drawn) belongs 6.95%; to `O=S(=O)(c1cccs1)N1CCCn2cnc(CN3CCCC3)c2C1`, 1.14%. Under `O=C(NCCn1nc(C2CCNC2)c2cccnc21)c1ccccc1` (stereo not drawn) stands -23.9%; under `O=C1NC2(CCN(Cc3cccnc3)CC2)CC1c1cccnc1` (stereo not drawn), 3.14%; under `CCCN1C[C@@H]2CC[C@H]1CN(c1nnc(C(C)C)s1)C2`, -11.4%.
